Assay outcomes from PubChem BioAssay.
This is a sample that favours compounds with a hit; in the whole collection about 8.9% have one here.
Dynein transport: blocks dynein driven cargo transport along microtubules; AID 1381; z-score, hits read low; 220,000 compounds, 0.47% hits; 3617.4 mouse cells, GR-EGFP nuclear translocation imaging; test concentration mostly 20 µM; stimulated with dexamethasone, 1 µM; hits give low values;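 active means plate z-score of nuclear minus cytoplasmic receptor signal below a set negative limit, without overly bright fluorescence or cell loss, cut at about -3.5 in these data, passing the limit was not always enough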;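 further: z-score of nuclear minus cytoplasmic ring GR-EGFP intensity difference per well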
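Medium: Induction medium lacking tetracycline, stripped serum | Probe or stimulus: 1.0 µM final dexamethasone stimulus | Schedule: 48 h induction, then 1 h compound, then 30 min agonist, 37 °C | Signal: Automated 10x imaging of fixed Hoechst-stained cells | Evaluation: Per-cell GR-EGFP intensity, nucleus versus surrounding cytoplasmic ring, well-averaged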
Lmaj promast: reduces viability of Leishmania major promastigotes. resazurin fluorescence viability. inhibition, % at 10 µM. 200,000 compounds, 9% hits; in the data active means inhibition above about 50%;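 further: promastigotes grown with compound for 44 hours at 28 °C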
MT stabilizer: stabilizes microtubules in HeLa cells; HeLa tubulin immunostaining HCS, 24 h; share of cells brighter than vehicle mean+2SD; % tubulin-high responders, % at 10 µM; 200,000 compounds, 0.83% hits;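 active means plate Z-score above 3 for both tubulin-high and condensed-nucleus cell shares, with cell loss under 80%, at 10 µM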;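 further: anti alpha tubulin signal scored within the nucleus-defined area of each cell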
HSV augment: increases HSV replication in cells; HSV replication augmentation in cells, fold increase; maximum fold increase; 220,000 compounds, 0.005% hits; in the data active means maximum fold increase above about 1.5; tested in PC3 cells
b-catenin transl: modulators of beta-catenin nuclear translocation; HeLa beta-catenin nuclear translocation, immunofluorescence imaging; nuclear translocation activity, % at 5 µM; 190,000 compounds, 0.3% hits; AID 1665;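 active means nuclear translocation activity above 50% at 5 µM, with a well cell count of 50 or more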;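 further: per-cell ratio of nuclear to cytoplasmic median beta-catenin stain intensity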
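Assay system: human HeLa cells, native beta-catenin; doses: 5 µM primary, 0.02–20 µM confirmation; incubation: compound treatment 24 h, 37°C, 5% CO2; technique: fluorescence imaging of beta-catenin antibody stain plus DAPI; measure: % activation, nuclear-to-cytoplasmic median beta-catenin signal ratio per cell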
Large screens that a line does not name were inactive.

COc1ccc(-c2[nH]ncc2-c2ccc3c(c2)OCCO3)c(O)c1	none
COc1ccc(S(=O)(=O)Nc2cc(C(=O)NCCCN3CCOCC3)ccc2N2CCOCC2)cc1	none
CN1c2ccccc2C(C)(C)[C@]12C=Cc1cc(O)ccc1O2	Lmaj promast 99.2, MT stabilizer 30.6 (no result: HSV augment)
Cn1cnc([N+](=O)[O-])c1NC(C)(C)C	none (no result: b-catenin transl)
CCn1c(C)nc2cc(C(=O)N/N=C/c3ccc(OC)c(O)c3)ccc21	Lmaj promast 63.2 (no result: b-catenin transl)
CCOC(=O)/C=C1/N(C)c2ccccc2C1(C)C	none (no result: Lmaj promast, MT stabilizer)
CCCC(=O)NC(NC(=S)Nc1ccc(S(N)(=O)=O)cc1)C(Cl)(Cl)Cl (centres undefined)	none
COc1cc(CNCCNCC(C)O)ccc1OCc1ccc(Cl)nc1 (centres undefined)	none
Cc1nnc(NC(=O)CSc2nc3[nH]ncc3c(=O)[nH]2)s1	none
Cc1onc(-c2ccccc2)c1C(=O)N1CCN(Cc2ccc3c(c2)OCO3)CC1	none
Brc1ccccc1OCCCCn1cnc2ccccc21	none
COc1ccccc1C(=O)NC(=Nc1nc2ccccc2o1)NC(=O)c1ccccc1OC	Lmaj promast 100.3
Cn1ccsc1=NC(=O)c1ccccc1F	none
COc1ccc(OCC#CCNC(C)(C)C)cc1	Lmaj promast 92
C#CCn1cc(/C=N/Nc2nc3ccccc3[nH]2)c2ccccc21	Lmaj promast 101
O=C(CS(=O)(=O)Cc1ccccc1)Nc1ccc(S(=O)(=O)N2CCCCCC2)cc1	Lmaj promast 52
OC(c1ccccc1)C1CN(Cc2ccccc2)CCC1(O)c1ccccc1 (centres undefined)	Lmaj promast 85
CCOc1cc(/C=C2/C(=O)ON=C2C)ccc1OCc1ccccc1F	Lmaj promast 58
C[C@@H](C(=O)Nc1ccc2ccccc2c1)[C@H]1C[C@]1(C)[C@H](NS(=O)(=O)c1ccc(-c2ccccc2)cc1)c1ccccc1	none (no result: b-catenin transl)
O=C(CSc1n[nH]c(=O)[nH]c1=O)N/N=C/c1ccccc1O	Lmaj promast 100
CC(=O)c1cc2c(cc1N/C(=N/S(=O)(=O)c1ccc(Br)cc1)c1ccccc1)OCO2	none
COc1cc(NC(=O)c2ccc(OC)c([N+](=O)[O-])c2)ccc1NC(=O)c1cccs1	Lmaj promast 84
Cn1cc(/C=N/n2cnc3scc(-c4ccc(Cl)cc4)c3c2=O)c2ccccc21	Lmaj promast 59, b-catenin transl 187
Nc1ccc(-c2cc(-c3ccc(N)cc3)nc(-c3ccccc3)n2)cc1	none
CC1CN(CCCCOc2ccc(C(C)C)cc2)CC(C)O1 (centres undefined)	Lmaj promast 91
CC1CCC2C(=O)N(c3ccc(Cc4ccncc4)cc3)C(=O)C2C1 (centres undefined)	none
CC(C)(C)c1ccc(OCC(=O)NCCN2CCCC2)cc1	Lmaj promast 80.1 (no result: HSV augment)
CCN(CC)C(=O)c1ccc(Cn2cc([N+](=O)[O-])cn2)o1	none
O=C(NC1CCCCC1)c1ccc(CS(=O)(=O)Cc2ccccc2F)o1	none
C=CCn1c(SCC(=O)N2CC(=O)Nc3ccccc32)nc2scc(-c3ccccc3)c2c1=O	Lmaj promast 94.4
O=[N+]([O-])c1ccc(OCc2nnc(-c3ccccc3)o2)cc1	none
CCC(C)C(=O)Nc1nccs1 (centres undefined)	none
COC(=O)c1sccc1NC(=S)N1CCN(c2cccc(C)c2C)CC1	MT stabilizer 15
COc1ccccc1C(CNC(=O)c1ccc(S(=O)(=O)NCc2ccco2)cc1)N(C)C (centres undefined)	Lmaj promast 51.0
CCC1CCCCN1C/C=C/c1ccccc1[N+](=O)[O-] (centres undefined)	Lmaj promast 90
O=[N+]([O-])c1ccc(/C=N/Nc2ccc3ccccc3c2)o1	HSV augment inconclusive
COC(=O)c1ccccc1N(C)C(=O)C12CCC(C)(C(=O)O1)C2(C)C (centres undefined)	none
COc1ccc(NC(=O)c2ccccc2-c2ccc(C(F)(F)F)cc2)cc1S(=O)(=O)N1CCOCC1	none
CCCCC(=O)Nc1ccc(C(=O)Nc2ccc(S(=O)(=O)Nc3nccc(C)n3)cc2)cc1	Lmaj promast 78.2
C=CCc1cc(OC)ccc1OCCOCCC(C(=O)OCC)C(=O)OCC	Lmaj promast 54
COCc1[nH]nc2c1C(c1sccc1C)C(C#N)=C(N)O2 (centres undefined)	Lmaj promast 72.2 (no result: HSV augment)
Cc1cc(NCCCN2CCOCC2)n2nc(C)c(-c3ccccc3)c2n1	Lmaj promast 66
CN1CCN(NC(=S)NC2CCCCC2)CC1	none
O=C1c2nc3ccccn3c2C(=O)N1Cc1ccccc1	none
